Measurements from ChEMBL document CHEMBL1926550, “Synthesis and antibacterial activity of naphthyridone derivatives containing mono/difluoro-methyloxime pyrrolidine scaffolds” (2012).
Converted amounts (≈) assume the structure as drawn.

system: Enterococcus faecium; test: Antibacterial activity against Enterococcus faecium 09-6 after 18 hrs by two fold serial dilution method; type: functional; conditions: 09-6, 18 h
Outline: (§1)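 Agar two-fold serial dilution in melted Mueller-Hinton agar, final concentrations 128 down to 0.008 μg/mL. Plates inoculated with 10⁴ cfu and incubated at 35 °C for 18 h. MIC taken as the lowest concentration giving no visible growth on the plate.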

SMILES	MIC
COc1c(N2C[C@@H]3CCCN[C@@H]3C2)c(F)cc2c(=O)c(C(=O)O)cn(C3CC3)c12 [MOXIFLOXACIN]	0.125 µg/mL (≈ 0.311 µM)

system: Staphylococcus aureus; test: Antibacterial activity against methicillin-sensitive Staphylococcus aureus 10-2 after 18 hrs by two fold serial dilution method; type: functional; conditions: 10-2, 18 h; outline: as §1

SMILES	MIC
COc1c(N2C[C@@H]3CCCN[C@@H]3C2)c(F)cc2c(=O)c(C(=O)O)cn(C3CC3)c12 [MOXIFLOXACIN]	4 µg/mL (≈ 9.96 µM)

system: Pseudomonas aeruginosa; test: Antibacterial activity against Pseudomonas aeruginosa 10-3 after 18 hrs by two fold serial dilution method; type: functional; conditions: 10-3, 18 h; outline: as §1

SMILES	MIC
COc1c(N2C[C@@H]3CCCN[C@@H]3C2)c(F)cc2c(=O)c(C(=O)O)cn(C3CC3)c12 [MOXIFLOXACIN]	4 µg/mL (≈ 9.96 µM)

system: Staphylococcus aureus; test: Antibacterial activity against methicillin-resistant Staphylococcus aureus 10-2 after 18 hrs by two fold serial dilution method; type: functional; conditions: 10-2, 18 h
Outline: (§2)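 Agar two-fold serial dilution in melted Mueller-Hinton agar, 128 to 0.008 μg/mL. Plates inoculated with 10⁴ cfu, incubated 35 °C for 18 h. MIC taken as lowest concentration giving no visible growth on the plate.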

SMILES	MIC
COc1c(N2C[C@@H]3CCCN[C@@H]3C2)c(F)cc2c(=O)c(C(=O)O)cn(C3CC3)c12 [MOXIFLOXACIN]	8 µg/mL (≈ 19.9 µM)

system: Staphylococcus aureus; test: Antibacterial activity against methicillin-sensitive Staphylococcus aureus 10-1 after 18 hrs by two fold serial dilution method; type: functional; conditions: 10-1, 18 h; outline: as §1

SMILES	MIC
COc1c(N2C[C@@H]3CCCN[C@@H]3C2)c(F)cc2c(=O)c(C(=O)O)cn(C3CC3)c12 [MOXIFLOXACIN]	0.008 µg/mL (≈ 0.0199 µM)

system: Staphylococcus aureus; test: Antibacterial activity against methicillin-sensitive Staphylococcus aureus 10-6 after 18 hrs by two fold serial dilution method; type: functional; conditions: 10-6, 18 h; outline: as §1

SMILES	MIC
COc1c(N2C[C@@H]3CCCN[C@@H]3C2)c(F)cc2c(=O)c(C(=O)O)cn(C3CC3)c12 [MOXIFLOXACIN]	0.008 µg/mL (≈ 0.0199 µM)

system: Staphylococcus epidermidis; test: Antibacterial activity against methicillin-sensitive Staphylococcus epidermidis 10-2 after 18 hrs by two fold serial dilution method; type: functional; conditions: 10-2, 18 h; outline: as §1

SMILES	MIC
COc1c(N2C[C@@H]3CCCN[C@@H]3C2)c(F)cc2c(=O)c(C(=O)O)cn(C3CC3)c12 [MOXIFLOXACIN]	16 µg/mL (≈ 39.9 µM)

system: Enterococcus faecium; test: Antibacterial activity against Enterococcus faecium 09-4 after 18 hrs by two fold serial dilution method; type: functional; conditions: 09-4, 18 h; outline: as §1

SMILES	MIC
COc1c(N2C[C@@H]3CCCN[C@@H]3C2)c(F)cc2c(=O)c(C(=O)O)cn(C3CC3)c12 [MOXIFLOXACIN]	0.008 µg/mL (≈ 0.0199 µM)

system: Enterococcus faecium; test: Antibacterial activity against Enterococcus faecium 09-1 after 18 hrs by two fold serial dilution method; type: functional; conditions: 09-1, 18 h; outline: as §1

SMILES	MIC
COc1c(N2C[C@@H]3CCCN[C@@H]3C2)c(F)cc2c(=O)c(C(=O)O)cn(C3CC3)c12 [MOXIFLOXACIN]	16 µg/mL (≈ 39.9 µM)

system: Pseudomonas aeruginosa; test: Antibacterial activity against Pseudomonas aeruginosa 10-2 after 18 hrs by two fold serial dilution method; type: functional; conditions: 10-2, 18 h; outline: as §1

SMILES	MIC
COc1c(N2C[C@@H]3CCCN[C@@H]3C2)c(F)cc2c(=O)c(C(=O)O)cn(C3CC3)c12 [MOXIFLOXACIN]	16 µg/mL (≈ 39.9 µM)

system: Staphylococcus epidermidis; test: Antibacterial activity against methicillin-resistant Staphylococcus epidermidis 10-1 after 18 hrs by two fold serial dilution method; type: functional; conditions: 10-1, 18 h; outline: as §2

SMILES	MIC
COc1c(N2C[C@@H]3CCCN[C@@H]3C2)c(F)cc2c(=O)c(C(=O)O)cn(C3CC3)c12 [MOXIFLOXACIN]	0.5 µg/mL (≈ 1.25 µM)

system: Enterococcus faecium; test: Antibacterial activity against Enterococcus faecium 09-5 after 18 hrs by two fold serial dilution method; type: functional; conditions: 09-5, 18 h; outline: as §1

SMILES	MIC
COc1c(N2C[C@@H]3CCCN[C@@H]3C2)c(F)cc2c(=O)c(C(=O)O)cn(C3CC3)c12 [MOXIFLOXACIN]	16 µg/mL (≈ 39.9 µM)

system: Enterococcus faecium; test: Antibacterial activity against Enterococcus faecium 09-2 after 18 hrs by two fold serial dilution method; type: functional; conditions: 09-2, 18 h; outline: as §1

SMILES	MIC
COc1c(N2C[C@@H]3CCCN[C@@H]3C2)c(F)cc2c(=O)c(C(=O)O)cn(C3CC3)c12 [MOXIFLOXACIN]	16 µg/mL (≈ 39.9 µM)

system: Pseudomonas aeruginosa; test: Antibacterial activity against Pseudomonas aeruginosa 10-1 after 18 hrs by two fold serial dilution method; type: functional; conditions: 10-1, 18 h; outline: as §1

SMILES	MIC
COc1c(N2C[C@@H]3CCCN[C@@H]3C2)c(F)cc2c(=O)c(C(=O)O)cn(C3CC3)c12 [MOXIFLOXACIN]	0.5 µg/mL (≈ 1.25 µM)

system: Staphylococcus aureus; test: Antibacterial activity against Staphylococcus aureus ATCC 25923 after 18 hrs by two fold serial dilution method; type: functional; conditions: ATCC 25923, 18 h; outline: as §1

SMILES	MIC
COc1c(N2C[C@@H]3CCCN[C@@H]3C2)c(F)cc2c(=O)c(C(=O)O)cn(C3CC3)c12 [MOXIFLOXACIN]	0.008 µg/mL (≈ 0.0199 µM)

system: Streptococcus pneumoniae; test: Antibacterial activity against Streptococcus pneumoniae 10-1 after 18 hrs by two fold serial dilution method; type: functional; conditions: 10-1, 18 h; outline: as §1

SMILES	MIC
COc1c(N2C[C@@H]3CCCN[C@@H]3C2)c(F)cc2c(=O)c(C(=O)O)cn(C3CC3)c12 [MOXIFLOXACIN]	0.008 µg/mL (≈ 0.0199 µM)

system: Staphylococcus aureus; test: Antibacterial activity against methicillin-resistant Staphylococcus aureus 10-4 after 18 hrs by two fold serial dilution method; type: functional; conditions: 10-4, 18 h; outline: as §2

SMILES	MIC
COc1c(N2C[C@@H]3CCCN[C@@H]3C2)c(F)cc2c(=O)c(C(=O)O)cn(C3CC3)c12 [MOXIFLOXACIN]	8 µg/mL (≈ 19.9 µM)
